This is an account of results in ChEMBL document CHEMBL2157993, “Urea-based inhibitors of Trypanosoma brucei methionyl-tRNA synthetase: selectivity and in vivo characterization” (J Med Chem, 2012).

The ΔTm is the shift of the melting midpoint relative to a reference. The term IC50 denotes the concentration needed to halve the response being measured. As usually defined, the EC50 is the concentration at which the effect is half-maximal. For orientation: Papp means a coefficient for how fast a substance crosses the barrier. The low end stands for poor permeation, the high end for ready permeation.

The source made the active and inactive calls. The calls are words filed in the database; no cut-off is given here.

In data set [1] the test system is Trypanosoma brucei. In words: Binding affinity to Trypanosoma brucei MetRS at 100 uM by thermal shift assay. The essentials: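 Thermal shift (ΔTm) read-out with T. brucei MetRS at 0.4 mg/ml and 5% DMSO; otherwise per an earlier protocol. The test agent was at the single concentration in the curator's line. Repeated three times independently.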
Data set [2] has as its target ATP-dependent translocase ABCB1 (Homo sapiens, UniProt P08183). The data set is described as follows: Binding affinity to MDR1 expressed in MDCK2 cells assessed as absorptive quotient at 3 uM in absence of 2 uM by mass spectroscopy. Conditions: dog, mdck-ii. It counts as ADME, cell-based. The essentials: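 Monolayers preincubated about 30 min with or without 2 μM elacridar, then given compound at 3 μM final (apical). After 60 min shaking, both chambers were sampled for MS. Integrity checked by Lucifer Yellow and TEER. Triplicate. Papp(A-B) and AQ calculated.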

Data set [3] relates to Trypanosoma brucei. In words: Inhibition of protein synthesis in Trypanosoma brucei assessed as reduction in [3H]L-histidine incorporation into proteins incubated for 4 hrs by scintillation counting. It counts as functional, organism-based.
Data set [4] can be described thus: Inhibition of Trypanosoma brucei MetRS aminoacylation activity assessed as reduction in [3H]methionine incorporation into Escherichia coli tRNA pre-incubated for 15 mins before tRNA addition and measured after 120 mins by scintillation counting. In outline: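 Recombinant enzyme at 10 nM, preincubated 15 min with 12-point two-fold inhibitor dilutions in 25 mM HEPES pH 7.9, 10 mM MgCl2, 50 mM KCl, spermine, BSA, DTT, 1% DMSO and pyrophosphatase. Reaction started with 400 μg/mL E. coli tRNA, 0.1 mM ATP and 250 nM [3H]methionine, run 120 min at room temperature. TCA-precipitated and filtered for scintillation counting. Quadruplicate, with IC50 by sigmoidal fit.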

The nature of data set [5]: Selectivity ratio of IC50 for human MetRS to IC50 for Trypanosoma brucei MetRS. In outline:
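Ratio of the human mitochondrial MetRS IC50 to the T. brucei MetRS IC50, each from a [3H]methionine aminoacylation assay.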

The test system of data set [6] is Trypanosoma brucei brucei. The data set is described as follows: Growth inhibition of Trypanosoma brucei brucei 427 blood stream forms after 48 hrs by alamar blue assay. It counts as functional, organism-based. Conditions: Trypanosoma brucei, 427, 48 h. The essentials: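 Strain 427 bloodstream forms cultured in HMI-9 with 10% FBS at 37°C, 5% CO2. Triplicate wells seeded at 5×10^4 trypomastigotes with serial compound dilutions from 20 mM DMSO stocks. AlamarBlue read-out at 48 h, with pentamidine as the positive control.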
A general note: Alamar Blue is a resazurin reagent that responds to reducing activity.

The next data set relates to HepG2. The data set is described as follows: Cytotoxicity against human HepG2 cells incubated for 48 hrs by alamar blue assay. Conditions: HepG2, 48 h. In kind it is cell-based. The essentials: (§1)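 […] cells in RPMI or HepG2 cells in DMEM/F-12, each with 10% serum, seeded at 5×10^3 per well. Exposed to serial compound dilutions for 48 h.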
A short description of data set [7]: Cytotoxicity against human CRL8155 cells incubated for 48 hrs by alamar blue assay. It counts as cell-based. The settings on record: CRL8155, 48 h. In outline:
as §1

Data set [8] is described as follows: Permeability across MDCK2-MDR1 cells expressing MDR1 at 3 uM in absence of 2 uM P-gp inhibitor Elacridal by mass spectroscopy. In kind it is ADME, cell-based, Canis lupus familiaris. The settings on record: dog, mdck-ii. The essentials:
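MDR1-MDCKII cells seeded on Transwell inserts and assayed 3 days later at 37°C in HBSS with glucose and HEPES. Monolayers preincubated about 30 min with or without 2 μM elacridar, then given compound at 3 μM final (apical). After 60 min shaking, both chambers were sampled for MS. Integrity checked by Lucifer Yellow and TEER. Triplicate. Papp(A-B) and AQ calculated.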

Data set [9] is described as follows: Drug level in Swiss Webster mouse brain at 5 mg/kg, ip after 60 mins by MS/MS method. Set-up: dose 5 mg/kg, route intraperitoneal. The settings on record: read-out: Drug uptake. In kind it is ADME, organism-based. The essentials: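 Female Swiss Webster mice, 6-8 weeks old, three per compound, given 5 mg/kg IP in 5% DMSO/3% EtOH/7% Tween 80 saline. Killed at 1 h. Plasma and homogenised brain extracted with acetonitrile containing an extraction standard, with spiked blank brains used for standardisation. Quantified by LC-MS/MS.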

The nature of data set [10]: Selectivity index, ratio of EC50 for human CRL8155 cells to EC50 for Trypanosoma brucei brucei 427. In kind it is toxicity. The settings on record: read-out: Ratio EC50.
A short description of data set [11]: Selectivity index, ratio of EC50 for human HepG2 cells to EC50 for Trypanosoma brucei brucei 427. It counts as toxicity, cell-based. The settings on record: read-out: Ratio EC50.

Chain of ATP-dependent translocase ABCB1 (P08183 whole entry): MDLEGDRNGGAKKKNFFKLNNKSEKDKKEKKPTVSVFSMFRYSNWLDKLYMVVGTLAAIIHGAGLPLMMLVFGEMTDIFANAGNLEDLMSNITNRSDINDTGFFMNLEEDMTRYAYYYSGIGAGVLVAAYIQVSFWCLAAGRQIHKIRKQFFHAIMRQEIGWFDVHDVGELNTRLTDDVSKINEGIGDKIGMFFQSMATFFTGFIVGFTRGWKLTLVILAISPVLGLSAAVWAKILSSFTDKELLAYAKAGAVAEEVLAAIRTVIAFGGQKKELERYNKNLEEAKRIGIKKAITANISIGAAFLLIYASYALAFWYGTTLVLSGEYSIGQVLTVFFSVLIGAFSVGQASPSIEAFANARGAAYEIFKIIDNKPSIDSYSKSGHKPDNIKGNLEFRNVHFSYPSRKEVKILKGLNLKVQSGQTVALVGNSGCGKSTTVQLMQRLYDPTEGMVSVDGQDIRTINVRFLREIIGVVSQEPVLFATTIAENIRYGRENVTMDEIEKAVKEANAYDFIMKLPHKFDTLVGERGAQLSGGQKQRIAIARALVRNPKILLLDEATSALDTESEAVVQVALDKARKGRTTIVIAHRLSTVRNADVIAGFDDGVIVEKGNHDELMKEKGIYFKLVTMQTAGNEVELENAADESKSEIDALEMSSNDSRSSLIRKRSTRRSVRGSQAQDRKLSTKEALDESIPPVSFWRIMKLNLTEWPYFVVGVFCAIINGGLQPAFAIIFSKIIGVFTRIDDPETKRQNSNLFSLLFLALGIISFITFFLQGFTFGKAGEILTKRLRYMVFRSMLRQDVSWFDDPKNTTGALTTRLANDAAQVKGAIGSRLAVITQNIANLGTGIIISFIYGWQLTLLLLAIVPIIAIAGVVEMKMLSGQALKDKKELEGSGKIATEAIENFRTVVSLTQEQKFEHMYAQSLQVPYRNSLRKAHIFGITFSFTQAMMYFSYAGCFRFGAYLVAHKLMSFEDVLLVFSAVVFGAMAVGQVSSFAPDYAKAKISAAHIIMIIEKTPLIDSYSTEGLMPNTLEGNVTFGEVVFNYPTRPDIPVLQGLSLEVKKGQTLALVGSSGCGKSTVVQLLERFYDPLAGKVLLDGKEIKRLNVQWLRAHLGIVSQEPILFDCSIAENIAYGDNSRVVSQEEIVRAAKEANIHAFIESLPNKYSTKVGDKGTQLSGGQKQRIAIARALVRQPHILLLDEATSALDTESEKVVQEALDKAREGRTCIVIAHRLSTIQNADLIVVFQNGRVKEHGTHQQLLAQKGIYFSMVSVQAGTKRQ

Take `COc1ccccc1CNCCCNC(=O)Nc1ccccc1`: in the data set on Trypanosoma brucei [1], the ΔTm is 1.1 °C. As to `O=C(NCCCNCc1cc(Cl)cc(Cl)c1)Nc1ccc(O)cc1`, the ΔTm in the data set on Trypanosoma brucei [1] was determined as 5.8 °C. The same measure, in the same setting: the same measure for `O=C(NCCCNCc1ccc(Cl)cc1)Nc1ccccc1`: 2.5 °C. Take `CC(C)NCC(O)COc1cccc2ccccc12` (configuration not stated) [PROPRANOLOL]: in [2], the AQ is reported as below 0.5. With `C[C@@H]1C[C@@H]([C@H](O)CC2CC(=O)NC(=O)C2)C(=O)[C@@H](C)C1`, in the data set on Trypanosoma brucei [3], the inhibition result is “Dose-dependent effect”. Take `O=C(NCCCNCc1cc(Cl)cc(Cl)c1Cl)Nc1ccccc1`: in the data set on Trypanosoma brucei [1], the ΔTm is 6.4 °C.

`O=C(NCCCNCc1cc(Cl)cc(Cl)c1)Nc1cccs1`: the ΔTm in the data set on Trypanosoma brucei [1] is 7.6 °C. In addition, in [4], the concentration for half-maximal inhibition (IC50) amounted to 0.064 µM. In addition, in data set [5], the Ratio IC50 is 48. For the same compound, the EC50 in data set [6] was 0.35 µM; with HepG2, 14.5 µM. With `NCCCC(N)(C(=O)O)C(F)F` (configuration not stated), the inhibition result with Trypanosoma brucei [3] was “inactive”. Consider `O=C(NCCCNCc1cc(Cl)cc(Cl)c1)Nc1cccc(O)c1`, for which the ΔTm in the data set on Trypanosoma brucei [1] was determined as 7.7 °C. Further, the IC50 in [4] was 0.029 µM. The Ratio IC50 in data set [5] was 187. The values for the EC50 in data set [6] and in data set [7] were 0.17 µM and 12 µM, respectively. This compound returned a Papp in data set [8] of 2.9 ×10⁻⁶ cm/s. In data set [2], the AQ was found to be 0.62. Consider `O=C(NCCCNCc1cccc(Cl)c1)Nc1ccccc1`, for which the ΔTm in the data set on Trypanosoma brucei [1] is 5.5 °C. `COc1ccc(CNCCCNC(=O)Nc2ccccc2)cc1`: in the data set with Trypanosoma brucei [1], the ΔTm stood at 1.1 °C. Same read-out and setting: the same measure for `O=C(NCCCNCc1cc(Cl)cc(Cl)c1)Nc1ccccc1F`: 7.3 °C; for `O=C(NCCCNCc1cc(Cl)cc(Cl)c1)Nc1cccnc1`: 7.1 °C; for `CCOc1ccc(CNCCCNC(=O)Nc2ccccc2)cc1`: 0.5 °C. Same read-out and setting: as for `Nc1cccc(NC(=O)NCCCNCc2cc(Cl)cc(Cl)c2)c1`, the figure is 4.3 °C; as for `O=C(NCCCNCc1cc(Cl)cc(Cl)c1)Nc1ccccn1`, 4.5 °C. Compound `Oc1cc(NCCCNCc2cc(Cl)cc(Cl)c2)nc2ccccc12` came in with a Papp in data set [8] of 2.9 ×10⁻⁶ cm/s. In data set [9], the concentration at 1 h was below 3 nM. Also, the AQ in [2] amounted to 0.36. Also, the inhibition result with Trypanosoma brucei [3] is “Dose-dependent effect”. Also, the selectivity ratio in [10] and in data set [11] was 27 throughout.
